A short description of one data set: PAMPA. The following applies: for Papp at 5 h, 500 µM: pH 7.4. It is filed as in vitro ADME. On the technique in general: PAMPA measures passive passage across an artificial lipid membrane.
A further data set has as its system C. albicans. Put plainly: Antifungal MIC, liquid growth inhibition. It is filed as cell-based. Conditions: Candida albicans, 24 h, read-out: Antifungal activity, MIC90. The gist of the method:
(§1)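 Clinical isolates from patient specimens, one isolate per patient. Yeasts were grown in YPD at 37 °C for 16 h with 150 rpm shaking, then subcultured to OD 0.3. Inoculum was set to 0.5 McFarland and diluted 1:500 in RPMI 1640 […]. CLSI broth microdilution used final compound concentrations of 256–0.125 µg/mL. MIC90 is the concentration inhibiting 90% of the strains tested per species.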

A further data set deals with C. tropicalis. Put plainly: Antifungal MIC, liquid growth inhibition. It is filed as cell-based. Conditions: Candida tropicalis, 24 h, read-out: Antifungal activity, MIC90. The gist of the method: as §1
In a further data set the test system is C. neoformans. Briefly: Antifungal MIC, liquid growth inhibition. The following applies: Cryptococcus neoformans, 24 h, read-out: Antifungal activity, MIC90. It is filed as cell-based. A digest of the protocol:
as §1

Each structure is given as a SMILES string. Values after ≈ are worked out from the molar mass of the structure shown.

The source of these data is PMC8830944 (Molecular Diversity, 2022).

A word on the Papp: it is a coefficient for how fast a substance crosses the barrier. For orientation: MIC90 means the lowest concentration that inhibits either 90% of growth or 90% of the strains tested, depending on the study.

As for `Cn1c(=O)c2c(ncn2C)n(C)c1=O` [Caffeine], in the data set “PAMPA”, the Papp at 5 h, 500 µM amounted to 1.84 ×10⁻⁶ cm/s. The Membrane retention in the data set “PAMPA” (phosphatidylcholine in dodecane, pH 7.4, 5 h, r.t.) amounted to 3.2%.
`O=C(N[C@H](CO)[C@H](O)c1ccc([N+](=O)[O-])cc1)C(Cl)Cl` [Chloramphenicol] yielded a Papp at 5 h, 500 µM in “PAMPA” of 0.3 ×10⁻⁶ cm/s.
Consider `OC(Cn1cncn1)(Cn1cncn1)c1ccc(F)cc1F` [F, Fluconazole], for which the MIC90 with C. albicans, in the data set on C. tropicalis and in the data set on C. neoformans was 2 µg/mL (≈ 6.53 µM) throughout.
